# Assays:
# [1] = molecular target: Nucleic Acid; assay: Displacement of methyl green from DNA after 24 hrs by microtiter assay; type: nucleic-acid assay
# Summary of the method: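 Complex: DNA–methyl green reagent (20 mg/100 ml) in 0.05 M Tris-HCl pH 7.5 with 7.5 mM MgSO4, stirred 24 h at 37°. Samples dried from EtOH in wells, then complex added. A630 read at once and after 24 h dark at ambient temperature. Final corrected for initial, normalized to untreated complex. IC50 for 50% decrease by linear regression on semi-log plot; n = 3 to 5.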
# [2] = tested on: Calf thymus DNA; assay: Displacement of ethidium bromide from calf thymus type 1 DNA after 4 hrs by microtiter assay
SMILES,IC50 [1] [µg/mL],IC50 [2] [µg/mL]
COc1c(O)c2c(c3cc(C(=O)N4CCc5c4c(O)c(OC)c4[nH]c(C(=O)N6C[C@H]7C[C@@]78C6=CC(=O)c6[nH]cc(C)c68)cc54)[nH]c13)CCN2C(N)=O [(+)-CC-1065],62,26
COc1cc2c(oc(=O)c3cc(C)cc(OC)c32)c2c([C@@H]3O[C@H](C)[C@H](O)[C@@](C)(O)[C@H]3O)ccc(O)c12 [CHRYSOMYCIN B],20,–
CCOc1ccc(-c2nc3cc(-c4nc5cc(N6CCN(C)CC6)ccc5[nH]4)ccc3[nH]2)cc1,37,33
C/C=C\C1OC1(C)c1cc(=O)c2c(C)cc3c(c2o1)C(=O)c1c(O)c([C@H]2C[C@](C)(N(C)C)[C@@H](OC(C)=O)[C@@H](C)O2)cc([C@@H]2C[C@H](N(C)C)[C@@H](O)[C@@H](C)O2)c1C3=O (some centres not stated) [PLURAMYCIN],51,3.6
COC(=O)C(O)(c1cc2c(c3oc([C@]4(C)C[C@@H]4C)cc(=O)c13)C(=O)c1c(ccc([C@H]3C[C@](C)(N(C)C)[C@H](O[C@@H]4C[C@H](OC)[C@H](O)[C@@H](C)O4)[C@H](C)O3)c1O)C2=O)[C@H]1O[C@H](C)[C@@H](O)[C@@H](OC)[C@@H]1O (some centres not stated) [ALTROMYCIN B],67,44

# Now from value to compound, other results behind:
IC50 [1] [µg/mL],SMILES,IC50 [2] [µg/mL]
17,C/C=C\C1OC1(C)c1cc(=O)c2c(C)cc3c(c2o1)C(=O)c1c(O)c([C@H]2C[C@@](C)(N(C)C)[C@H](O)[C@H](C)O2)cc([C@@H]2C[C@H](N(C)C)[C@@H](O)[C@@H](C)O2)c1C3=O (some centres not stated) [RUBIFLAVIN],13
67,N=C(N)c1ccc(/N=N/Nc2ccc(C(=N)N)cc2)cc1 [DIMINAZENE],59
30,COc1cccc2c1C(=O)c1c(O)c3c(c(O)c1C2=O)C[C@@](O)(C(C)=O)C[C@@H]3O[C@H]1C[C@H](N)[C@H](O)[C@H](C)O1 [DAUNORUBICIN],2
18,Cn1cc(NC(=O)c2cc(NC(=O)c3cc(NC=O)cn3C)cn2C)cc1C(=O)NCCC(=N)N [STALLIMYCIN],4.3

# Reference: ChEMBL document CHEMBL1150052, “A colorimetric microassay for the detection of agents that interact with DNA” (J Nat Prod, 1992)
